Screening data deposited in PubChem BioAssay by several laboratories.
TCR-CD3 inh: inhibitors of human TCR-CD3 interaction. TAMRA-labeled TCR probe fluorescence, biochemical. inhibition, % at 9.4 µM. 360,000 compounds, 0.37% hits. AID 651800; in the data active = inhibition above about 19%;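 also: recombinant mutant TCR 2C K166C tagged with TAMRA read by polarization; 0% = receptor in buffer alone and 100% = receptor with positive control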
ARNT-TACC3 inh: disrupts binding between human ARNT and TACC3 | 390,000 compounds, 0.66% hits | inhibition, % at 9.99 µM | AlphaScreen His-ARNT PAS-B/GST-TACC3 binding, luminescence; TACC3 fragment carries E629A point mutation | AID 623870;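 active = mean inhibition of replicates at least 50% and at least half of replicates each reaching 50%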;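 also: 0% = complete ARNT plus TACC3 wells and 100% = ARNT alone without TACC3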
HTRA1 inh: HTRA1 (human) protease inhibition; inhibition, % at 5.96 µM; recombinant HTRA1, FP-rhodamine activity-based probe, fluorescence polarization; 340,000 compounds, 0.5% hits; AID 504803; in the data active = inhibition above about 36%;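 also: 0% = enzyme with DMSO and 100% = wells lacking enzyme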
ABHD4 inh: inhibits mouse alpha/beta hydrolase domain 4 | inhibition, % at 8.92 µM | purified mABHD4, FP-Rh probe fluorescence polarization | AID 720543 | Q8VD66 | 370,000 compounds, 0.54% hits;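 active = inhibition exceeding the mean over every tested compound plus 3 SD, cut at about 30% in these data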;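 also: 0% = plate median of compound wells and 100% = S159A mutant with DMSO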
Target sequence (Q8VD66 whole entry, looked up, the tested form may be a part): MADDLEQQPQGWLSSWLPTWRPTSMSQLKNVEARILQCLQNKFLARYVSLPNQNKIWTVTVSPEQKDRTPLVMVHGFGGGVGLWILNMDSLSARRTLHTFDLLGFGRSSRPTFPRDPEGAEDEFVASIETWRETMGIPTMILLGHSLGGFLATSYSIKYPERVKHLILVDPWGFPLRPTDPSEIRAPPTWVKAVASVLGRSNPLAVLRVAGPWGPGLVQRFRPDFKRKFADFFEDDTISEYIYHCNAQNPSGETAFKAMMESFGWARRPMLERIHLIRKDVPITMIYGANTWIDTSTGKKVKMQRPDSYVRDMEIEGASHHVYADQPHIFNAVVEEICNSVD
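Assay system: Wild-type mouse ABHD4 protein | Medium: HEPES pH 7.0 buffer, 150 mM NaCl, 0.01% Pluronic F-127 | Incubation: Enzyme–compound pre-incubation 45 min, then probe 60 min, both 25 °C | Technique: Fluorescence polarization with parallel and perpendicular emission, 525/598 nm | Evaluation: % inhibition of FP-Rh probe binding versus controls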
SIAE primary: inhibitors of human sialic acid acetylesterase SIAE; Q9HAT2; SIAE FP-Rh probe binding, fluorescence polarization; inhibition, % at 9.66 µM; 370,000 compounds, 0.69% hits; AID 1053197;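 active = inhibition above a cutoff: mean of compounds within the control limits plus 3 SD of those, cut at about 17% in these data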;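 also: 0% = plate median of compound wells and 100% = probe without SIAE protein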
ABHD4 confirm: ABHD4 (mouse) inhibition, FP confirmation. purified mABHD4, FP-Rh probe fluorescence polarization. shares compounds with ABHD4 inh. 1,800 compounds, 55% hits. AID 720658. inhibition, % at 8.92 µM;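 active = mean inhibition across replicates above the hit cutoff set in the primary screen, cut at about 30% in these data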;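 also: 0% = wild-type ABHD4 with DMSO and 100% = catalytically dead S159A mutant with DMSO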
* hit, by the source's call; x = not tested or not shown. In the library only some 1.8% were active in any assay of this set; here they are far more common.

SMILES	TCR-CD3 inh	ARNT-TACC3 inh	HTRA1 inh	ABHD4 inh	SIAE primary	ABHD4 confirm
CC(C)(C)CC(C)(C)c1ccc(OCCOCC[N+](C)(C)Cc2ccccc2)cc1	3	8	16	36*	2	44*
CN(CC(=O)Nc1cccc(F)c1)C(=O)CCSc1ccc(F)cc1	7	0	0	-2	-3	x
COc1ccc(NC(=O)N(C)C[C@H]2OCc3cnnn3CCCC(=O)N([C@H](C)CO)C[C@H]2C)c(OC)c1	x	-5	x	x	x	x
OC(CCN1CC2CCC(CC2)C1)(Cc1ccccc1)c1ccco1 (configuration not stated)	3	8	3	37*	14	18
CN(C)CCOc1ccc(-c2c(-c3ccsc3)sc3ccccc23)cc1	-6	14	-21	34*	16	39*
C[C@@H](O)C#Cc1cnc2c(c1)C(=O)N([C@@H](C)CO)C[C@H](C)[C@@H](CN(C)C(=O)CC1CC1)O2	x	-1	x	x	x	x
O=c1[nH]c(/C=C/c2ccccn2)nc2ccccc12	3	8	2	8	-6	x
O=c1cc(CSc2ccc(Cl)cc2)[nH]c2[nH]n(-c3ccccc3)c(=O)c12	10	-1	20	47*	14	26
Cc1ccccc1-c1cnc2c(c1)C(=O)N([C@H](C)CO)C[C@@H](C)[C@H](CN(C)CC1CCOCC1)O2	x	-7	x	x	x	x
COC(=O)C1CCN(C(=O)c2ccc(OC)c(S(=O)(=O)N3CCCc4ccccc43)c2)CC1	4	-2	-1	-1	-4	x
COc1ccc2c(c1)c1ccc3c(c1n2C)C(=O)C=CC3=O	7	7	23	67*	-23	68*
CCOc1cc(-c2nnc(NC(=O)c3ccco3)o2)cc(OCC)c1OCC	-1	22	3	2	-9	x
NNc1nc2sc3c(c2c(=O)[nH]1)CCc1ccccc1-3	8	-3	23	58*	13	12
COc1cc(/C=C/c2ccc3cccc(O)c3n2)c(Br)cc1O	-5	1	28	30*	15	69*
Cc1ccc2c(c1)Sc1c(ccc3ccccc13)N2	-2	10	14	30*	5	38*
CC1CCN(c2ccc(C(=O)O)cc2NS(=O)(=O)c2ccc(C(C)(C)C)cc2)CC1	x	x	x	42*	6	52*
C[C@@H]1CN([C@@H](C)CO)C(=O)c2c(c3ccccc3n2C)-c2ccccc2CO[C@H]1CN(C)C(=O)Nc1ccccc1	x	12	x	x	x	x
Cc1ccc(C)c2c1c1ccccc1n2C	3	-3	-1	-6	0	x
CCOc1ccc(NC(=O)c2cc3ccccc3cc2OC)cc1	9	25	-28	-6	0	x
CC1(C)Nc2ccc(O)cc2-c2c1ssc2=S	-4	17	20	37*	3	32*
CC(C)CC#Cc1cnc2c(c1)C(=O)N([C@H](C)CO)C[C@H](C)[C@H](CN(C)Cc1cncnc1)O2	x	-5	x	x	x	x
COc1ccccc1C(=O)Nc1nc(-c2ccc(S(=O)(=O)N3CCOCC3)cc2)cs1	2	4	-50	-27	-30	x
O=C(Cc1c[nH]c2ccccc12)Nc1ccc(Nc2cccnc2)c(-c2ccc(OC(F)(F)F)cc2)c1	-5	x	x	20	8	x
C[C@@H]1CN([C@@H](C)CO)C(=O)c2cc(NS(=O)(=O)c3ccc(Cl)cc3)ccc2O[C@@H](C)CCCCO[C@@H]1CN(C)Cc1ccccc1	x	-1	x	x	x	x
COc1ccc(/C=C(\C#N)C(=O)Nc2cccc3ncccc23)cc1OC	1	1	4	-1	-1	x
SMILES	TCR-CD3 inh	ARNT-TACC3 inh	HTRA1 inh	ABHD4 inh	SIAE primary	ABHD4 confirm
O=C(NC1CCCCC1)c1sc(=S)n2c1[nH]c(=O)c1ccccc12	1	4	3	25	-10	x
F[B-](F)(F)COc1ccccc1	-1	-8	-3	68*	3	36*
CCCCCc1ccc(OCCCC[n+]2ccc(C)cc2)c(CCCCC)c1	7	6	24	30*	7	36*
Nc1c(Br)cc2c([nH]c(=O)c3ccccc32)c1Br	-8	-8	20	42*	8	37*
CCOC(=O)C1=C(SCC)c2cc3c(n2C1=O)CCCC3	-3	0	35	36*	0	75*
COc1cc(CNc2ccc3[nH]c(=O)[nH]c3c2)cc(Cl)c1OCC(=O)NC(C)(C)C	6	x	13	40*	5	36*
O=C(O)C[C@H]1C[C@@H]2c3cc(NC(=O)NC4CCCC4)ccc3O[C@@H]2[C@@H](CO)O1	x	-12	x	x	x	x
CCCCCCCOC(=O)C[N+](C)(C)CCOC1CC2CCC1(C)C2(C)C (configuration not stated)	4	-7	14	38*	3	50*
COc1ccc(Nc2nc(-c3cc4cccc(OC)c4oc3=O)cs2)cc1	-4	4	15	15	6	x
Cc1ccc(-c2csc(NS(=O)(=O)c3cccc(F)c3)n2)o1	6	4	15	30*	-12	26
NC(CO)c1csc(Nc2ccc(C(F)(F)F)cn2)n1 (configuration not stated)	0	x	x	-2	-2	x
CCCCNc1c(-c2ccc(Sc3ccc(OC)cc3)cc2)nc2cc(C)ccn12	-4	2	17	39*	15	39*
Cc1ccc(S(=O)(=O)Nc2ccc3c(c2)C(=O)N([C@H](C)CO)C[C@@H](C)[C@H](CN(C)C(=O)CCC(F)(F)F)OCCCC[C@@H](C)O3)cc1	x	-8	x	x	x	x
CN(C)CC[C@@H](c1ccc(Cl)cc1)c1ccccn1	-5	-6	1	4	2	x
COc1cc(N(C(C)=O)c2ccc(O)c(C(=O)O)c2)c2ncccc2c1	15	x	16	31*	13	47*
COc1ccccc1NS(=O)(=O)c1cccc(C(=O)N/N=C/c2ccc(OCC(=O)O)cc2)c1	0	-2	-2	-12	2	x
COc1ccc2c(c1)Sc1ccccc1N2	-1	15	19	41*	1	20
CC(C)(C)C(=O)/C=C/Nc1ccccc1O	-1	0	8	30*	3	1
O=C(c1ccc(Cl)cc1[N+](=O)[O-])N1CCN(c2ccccn2)CC1	-4	x	2	-11	-4	x
